EBNA-1 inhibitor: blocks EBNA-1 binding to DNA. 300,000 tested, 0.34% active. inhibition, % at 14.8 µM. AID 1950. EBNA-1 DNA binding, fluorescence polarization; in the data active = inhibition above about 28%
ZTA DNA inh: ZTA (EBV) inhibition in EBNA-1 counter-screen. P03206. ZTA-DNA binding, fluorescence polarization. inhibition, % at 11 µM. 320,000 tested, 0.15% active; in the data active = inhibition above about 33%
Target sequence (P03206 whole entry, looked up): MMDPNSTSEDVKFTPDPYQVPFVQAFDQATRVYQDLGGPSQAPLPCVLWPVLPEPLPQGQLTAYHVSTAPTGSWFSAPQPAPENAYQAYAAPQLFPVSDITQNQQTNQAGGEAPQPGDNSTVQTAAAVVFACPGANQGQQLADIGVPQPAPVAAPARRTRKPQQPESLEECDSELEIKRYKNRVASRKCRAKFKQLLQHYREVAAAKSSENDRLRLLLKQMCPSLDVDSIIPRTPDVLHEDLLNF
UBC13 inh: blocks human UBC13 polyubiquitin chain formation; TR-FRET; 330,000 tested, 0.47% active; inhibition, % at 20 µM; P61088; in the data active = inhibition above about 45%, passing the limit was not always enough; inconclusive = no clear call, values can overlap the other calls
PREPL inhibitor: human PREPL enzyme inhibition | recombinant PREPL, fluorescence polarization activity-based probe | inhibition, % at 5.96 µM | 320,000 tested, 0.68% active;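 also: 0% = enzyme with DMSO and 100% = wells lacking enzyme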
Apaf-1 inh: human Apaf-1 inhibition | O14727 | reconstituted apoptosome caspase-3 activity, DEVD-Rh110 fluorescence | inhibition, % at 20 µM | 330,000 tested, 0.71% active; active = inhibition of at least 40% at 20 µM;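 also: plate controls were DMSO wells for no effect and DEVD-CHO caspase inhibitor wells for full effect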
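Assay system: Apoptosome proteins | Medium: pH 7.5 Hepes buffer with CHAPS, BSA, DTT | Also added: Cytochrome c and DEVD-Rh110 substrate | Times: 30 min plus 50 min, RT | Detection: Rhodamine 110 fluorescence at Ex 480/Em 540 nm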
PREPL inh cf: human PREPL inhibition, confirmation; shares compounds with PREPL inhibitor; recombinant PREPL, fluorescence polarization activity probe; inhibition, % at 5.96 µM; 2,000 tested, 67% active; AID 2803;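 also: 0% = protein with DMSO and 100% = wells lacking protein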
Casp3 UBC13 ctr: caspase-3 inhibition (UBC13 counter-screen); inhibition, % at 20 µM; AID 488856; Recombinant caspase-3, Caspase-Glo 3/7 luminescence, 60 min; shares compounds with UBC13 inh; 1,400 tested, 4% active;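 active = mean inhibition across replicates above about 26%, limit read from the data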;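 also: plate controls were DMSO with caspase-3 for no effect and DMSO wells lacking enzyme for full effect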
Target sequence (P42574 whole entry, looked up): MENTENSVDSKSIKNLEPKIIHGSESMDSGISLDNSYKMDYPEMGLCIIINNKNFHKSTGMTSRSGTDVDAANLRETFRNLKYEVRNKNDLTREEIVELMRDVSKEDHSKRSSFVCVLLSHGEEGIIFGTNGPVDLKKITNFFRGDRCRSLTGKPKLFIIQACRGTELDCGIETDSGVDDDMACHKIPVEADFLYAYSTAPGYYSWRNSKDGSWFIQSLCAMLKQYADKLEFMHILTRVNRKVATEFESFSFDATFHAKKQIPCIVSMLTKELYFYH
UBC13 confirm: confirmation of human UBC13 polyubiquitin inhibitors | shares compounds with UBC13 inh | UBC13 polyubiquitination, TR-FRET, biochemical | inhibition, % at 10 µM | 1,400 tested, 68% active | AID 488859; in the data active = inhibition above about 45%; inconclusive = no clear call, values can overlap the other calls
Apaf-1 inh conf2: confirmation of Apaf-1 inhibitors; shares compounds with Apaf-1 inh; reconstituted apoptosome, caspase-3 DEVD-Rh110 fluorescence; inhibition, % at 20 µM; 1,800 tested, 25% active;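 active = mean inhibition of at least 40% at 20 µM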;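 also: plate controls were DMSO wells for no effect and DEVD-CHO caspase inhibitor control wells for full effect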
Rh110 interf inh: counter-screen for Apaf-1 inhibitors: fluorescence interference; Rh110 fluorescence interference, quenched caspase reaction; shares compounds with Apaf-1 inh; 1,800 tested, under 10 active; AID 504615; activation (fluorescence interference), % at 20 µM;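 active = signal rise of 40% or more at 20 µM, treated as a fluorescence artifact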
Apaf1 inh interf: Apaf-1 inhibitor counter-screen fluorescence artifact | fluorescence interference counterscreen, Apaf-1 assay format | IC50, µM | 460 tested, under 10 active | shares compounds with Apaf-1 inh; call rule not given here
Numbers without * were called inactive; ? = inconclusive; · = not tested or not shown; ! = not confirmed by another sample. A selection: hits, their analogues and other compounds. The true share with any hit is near 1.7%. Rule as the data show it, unless noted: active = inhibition above about 43%; inactive = the rest.

SMILES	EBNA-1 inhibitor	ZTA DNA inh	UBC13 inh	PREPL inhibitor	Apaf-1 inh	PREPL inh cf	others
Cc1cccc(N2CCc3c2nc2ccccc2c3N)c1	6	5	62*!	29	7	·	Casp3 UBC13 ctr=0;UBC13 confirm=47*
O=c1cc(C(F)(F)F)c2cc3c4c(c2o1)CCCN4CCC3	2	2	-2	56*	2	55*
COc1ccc2[nH]cc(CCN(C)C)c2c1	7	10	-4	3	-8	·
O=C(c1ccc2c(c1)N(Cc1ccc(F)cc1)CCS2)N1CCC2(CC1)OCCO2	-5	2	18	67*	15	63*
CCc1ccccc1N1C(=O)NC(=O)/C(=C\c2cc(C)n(C)c2C)C1=O	-5	0	-14	1	-1	·
CCC1(c2ccccc2)C(=O)N(C)C(=O)N(C)C1=O	-5	11	10	2	-18	·
COCCCn1c(N)c(C(=O)Nc2sc3c(c2C(=O)OC)CCCC3)c2nc3ccccc3nc21	-2	-8	-22	2	90*	·	Apaf-1 inh conf2=26;Rh110 interf inh=10
CC(C)NC(C)Cc1ccc(I)cc1 (centres undefined)	9	17	-3	-1	-5	·
C=CCn1c(O)c(C(CC)=NCCc2c[nH]c3ccccc23)c(=O)[nH]c1=O	3	4	11	49*	0	52*
O=c1c2ccccc2[nH]c(=S)n1-c1cccnc1	-9	-9	23	-4	-7	·
C[n+]1c(-c2ccccc2)c2cc(N)ccc2c2ccc(N)cc21	8	-21	-186	142*	98*	124*	Apaf-1 inh conf2=80*;Rh110 interf inh=2;Apaf1 inh interf=>100
Cc1cc2c(C(F)(F)F)cc(=O)oc2c2c1NCCC2	-12	3	2	6	5	·
CCC(C)C1(CC)C(=O)NC(=O)N=C1N (centres undefined)	7	-7	2	2	-5	·
C1=C(c2c[nH]c3ccccc23)CCNC1	-19	-6	96*	62*	10	63*
c1ccc(CCCN2CCN(CCOC(c3ccccc3)c3ccccc3)CC2)cc1	-1	2	36	2	51*	·	Apaf-1 inh conf2=18;Rh110 interf inh=9
COC(=O)C1=C(c2ccc(Cl)c(C(F)(F)F)c2)C[C@@H]2CC[C@H]1N2C(=O)NCCOc1ccc(OC)cc1	·	6	-5	7	40*	·	Apaf-1 inh conf2=19;Rh110 interf inh=5
Cc1nc2ccccc2c(=O)n1-c1cc([N+](=O)[O-])cc([N+](=O)[O-])c1	2	-3	-4	14	0	·
Cc1ccc(CN2CCSc3ccc(C(=O)N4CCC5(CC4)OCCO5)cc32)cc1	-1	-11	15	82*	19	74*
COc1cc2occc2c2oc(=O)ccc12	9	-11	6	13	7	·
O=[N+]([O-])c1ccc(NCCCN2CCOCC2)c2ncccc12	-13	-7	-192	2	40*	·	Apaf-1 inh conf2=6;Rh110 interf inh=2
CCCCCCCCCCCCCCCC[N+](C)(C)C	1	3	90*	26	85*	·	Casp3 UBC13 ctr=8;UBC13 confirm=84*;Apaf-1 inh conf2=46*;Rh110 interf inh=15;Apaf1 inh interf=>100
COC(=O)C1=C(c2ccc(F)cc2OCc2ccccc2)C[C@@H]2CC[C@H]1N2C(=O)NC1CCN(Cc2ccccc2)CC1	·	-6	51*	27	53*	·	Casp3 UBC13 ctr=-3;UBC13 confirm=38;Apaf-1 inh conf2=9;Rh110 interf inh=-4
Cc1ccc(CN2CCN(CC(=O)N3CCC4(CC3)OCCO4)C2=O)cc1	3	-2	-8	7	4	·
CCOc1cccc(=NC2CCCCC2)c2c(C)n(C)c(C)c12	4	12	-133	48*	-16	50*
Nc1ccc2ccc3cccc[n+]3c2c1	2	-14	-150	38	1	·
SMILES	EBNA-1 inhibitor	ZTA DNA inh	UBC13 inh	PREPL inhibitor	Apaf-1 inh	PREPL inh cf	others
ClCCN1CCN(c2ccnc3cc(Cl)ccc23)CC1	-7	12	62*	20	-1	·	Casp3 UBC13 ctr=-2;UBC13 confirm=90*
COC(=O)C1=C(c2cccc(OCc3ccccc3)c2)C[C@@H]2CC[C@H]1N2C(=O)NC1CCN(Cc2ccccc2)CC1	·	-11	36	51*	48*	44*	Apaf-1 inh conf2=11;Rh110 interf inh=4
CCC(C)NC(=O)c1c(N)n(CC2CCCO2)c2nc3ccccc3nc12 (centres undefined)	4	5	14	1	94*	·	Apaf-1 inh conf2=56*;Rh110 interf inh=12;Apaf1 inh interf=>100
COc1cc2c(cc1O)[C@@H]1Cc3ccc(OC)c(O)c3CN1CC2	-10	1	-30	10	93*	·	Apaf-1 inh conf2=58*;Rh110 interf inh=-4;Apaf1 inh interf=>100
O=[N+]([O-])c1ccc(N2CCCCC2)c2ncccc12	3	12	-74	12	5	·
CN(C)C(CNC(=O)Cc1c(Cl)cccc1Cl)c1ccccc1 (centres undefined)	-18	-5	0	8	7	·
NCCCCCC(=O)OC1N=C(c2ccccc2Cl)c2cc(Br)ccc2NC1=O (centres undefined)	-5	-7	22	59*	0	46*
O=C(c1ccc2c(c1)ncn2-c1ccc(F)cc1F)N1CCC2(CC1)OCCO2	-6	12	-26	6	-76	·
COC(=O)C1=C(c2ccc(-c3ccccc3)c(F)c2)C[C@@H]2CC[C@H]1N2C(=O)NC(C)C	·	-6	-6	13	21	·
COP(=O)(OC)C(Nc1ccccn1)c1ccccc1 (centres undefined)	7	0	4	12	-1	·
Nc1ccc2nonc2c1[N+](=O)[O-]	-2	-13	-59	5	0	·
COc1ccc(O)c2c(=O)c3c(OC)cc4c(c3oc12)C1C=COC1O4 (centres undefined)	11	6	·	13	-3	·	Casp3 UBC13 ctr=-4
Cc1ccc(/C=C2/C(=O)NC(=O)N(C)C2=O)cc1	11	10	-4	-4	-13	·
CN1CCc2cc3c(c4c2C1Cc1ccccc1-4)OCO3 (centres undefined)	0	-11	-118	46*	91*	40	Apaf-1 inh conf2=67*;Rh110 interf inh=9;Apaf1 inh interf=>100
COc1ccc(N2C(=O)CC(N3CC=C(c4ccccc4)CC3)C2=O)cc1 (centres undefined)	2	-10	-20	13	7	·
COc1ccc2[nH]c(C)c(CCNCc3cc(OC)c4c(c3)OCO4)c2c1	·	10	13	74*	-4	66*
CCCCCC[N+](=O)[O-]	·	-8	4	1	-6	·

Screens: PubChem, several laboratories
